The values below come from PubChem BioAssay.

Test [1] in a line: inhibitors of TNFa-induced NFkB p65 translocation, primary screen, imaging, HUVEC, MLSMR starter and 10KST1 sets (AID 438;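 active = inhibition above 20% together with a positive visual image hit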;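 also: compound added about 3h40 before a 20 min TNFalpha stimulation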;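 as to inhibition: signal is the nuclear over cytoplasmic p65 intensity ratio per well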). The conditions noted are these: HUVEC TNFa-induced p65 nuclear translocation; cell count: measured here: nuclei count (cytotoxicity indicator), at 2.08 µM; inhibition: at 2 µM, stronger effect = higher value, 0% TNFa-plus-vehicle, 100% no-TNFa wells.
Test [2] is described as follows: endothelial E-selectin expression blockers – imaging, HUVEC, immunofluorescence, MLSMR starter and 10KST1 sets, primary screen (AID 487;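 active = visually confirmed hit in the image check and inhibition above 20%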;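 as to inhibition: signal is fraction of cell area covered by stained E-selectin grains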;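 as to nuclei count: 100% = median nuclei count of all wells on the same plate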). The conditions noted are these: HUVEC TNFalpha-induced E-selectin immunofluorescence imaging, at 2 µM; inhibition: stronger effect = higher value; nuclei count: measured here: cell number, toxicity.
The nature of test [3]: Primary imaging screen for DUSP6 inhibitors that restore phospho-Erk in transfected HeLa cells, chemical complementation (AID 609;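 active = compounds giving at least 50% inhibition in the cell-based MKP-3 phosphatase rescue imaging test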;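 as to inhibition: phospho-Erk level distribution per well compared with pooled transfected vehicle control wells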). The conditions noted are these: HeLa MKP-3 transfected, phospho-Erk imaging KS statistic, at 10 µM, cells stimulated with TPA for 15 min.
Test [4] concerns the target Dual specificity protein phosphatase 6 (Homo sapiens) (UniProt Q16828). The description is as above. The conditions noted are these: HeLa MKP-3 transfected, phospho-Erk imaging KS statistic; at 10 µM; stronger effect = higher value; cells stimulated with TPA for 15 min.
Test [5] concerns the target Voltage-gated potassium channel subunit beta-2 (Rattus norvegicus) (UniProt P62483). Nature of the test: inhibitors of rat Kvbeta2 reductase activity – biochemical, NADPH fluorescence, primary screen (AID 622;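 active = fluorescence slope higher than the sample average by over 3 SD, cut at about -0.22 in these data, passing the limit was not always enough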;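 also: slope of raw intensity against log time taken from 70 to 1610 s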). The conditions noted are these: recombinant KvBeta, 4-cyanobenzaldehyde reduction, at 10 µM, stronger effect = higher value.
Test [6] shares this target. Nature of the test: enhancers of rat Kvbeta2 NADPH turnover – biochemical, NADPH fluorescence, primary screen (AID 623).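 Also: fluorescence intensity change per second fitted from 20 to 320 s.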 The conditions noted are these: Recombinant KvBeta, NADPH fluorescence decrease slope, 10 min; at 10 µM; stronger effect = lower value.
In test [7] the target is Alpha-2C adrenergic receptor (Homo sapiens) (UniProt P18825). Nature of the test: compounds altering alpha2C-coupled GIRK flux – cell-based, HEK293 alpha2C/GIRK1/2, thallium flux, primary screen (AID 624;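 active = fluorescence slope after compound addition differing from the mean of all screened samples at 99.7% confidence, in either direction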;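 also: slope of fluorescence ratio to pre-addition baseline per second over 15 to 24 s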). The conditions noted are these: thallium flux BTC fluorescence, at 10 µM, actives lie on both sides.
Test [8] in a line: inhibitors of larval lipid processing in zebrafish, primary screen, whole organism, PED6 fluorescence, gall bladder and intestine (AID 686;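 active = a full or partial loss of lipid-probe fluorescence in the fish gall bladder, intestine or both, judged by eye; inactive = no fluorescence loss, or compound toxic to the fish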;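 also: larvae 5 to 7 days old with five fish per well; signal comes from phospholipase A2 cleavage of quenched PED6 carried via bile; overnight exposure to compound and PED6 before scoring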). The conditions noted are these: Zebrafish larvae PED6 lipid processing, fluorescence scoring; screened at 20 µM (by protocol). In short, it runs like this: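 Also added: quenched phospholipase substrate PED6, 100 nM final, ingested by larvae; System: zebrafish larvae, 5-7 d; Quantity: 5 larvae per well; Compound: 20 µM single dose; Schedule: overnight compound and PED6 incubation; Read-out: visual per-well fluorescence inhibition score; Measured by: By-eye fluorescence microscopy; Medium: E3.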

Test [9] is described as follows: loss of swimming-algae plug formation – whole organism, Chlamydomonas reinhardtii, WT vs cilia-less mutant, absorbance, 96-well, primary screen (AID 463189;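 active = inhibition at or above 50% relative to wild type and mutant plate controls; inactive = inhibition below 50%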;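 also: 0% = wild type cc124 cells in DMSO and 100% = ciliumless bld1 mutant cells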). The conditions noted are these: Chlamydomonas reinhardtii gravitaxis, OD600 absorbance, 2 days; at 10 µM; stronger effect = higher value.
Where [10] appears, read: measured here: cell density z-score.
Where [11] appears, read: measured here: nuclear c-Myc green intensity z-score.
Where [12] appears, read: measured here: nuclear pErk red intensity z-score, stronger effect = higher value.

Each structure is given as a SMILES string. Active and inactive are the calls of the source.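 The calls were made as follows, unless noted: active = NADPH fluorescence slope more negative than the mean of all samples by about 3 SD, 99.7% confidence; inactive = the rest.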

Chain of Alpha-2C adrenergic receptor (Homo sapiens) (P18825 whole entry, looked up): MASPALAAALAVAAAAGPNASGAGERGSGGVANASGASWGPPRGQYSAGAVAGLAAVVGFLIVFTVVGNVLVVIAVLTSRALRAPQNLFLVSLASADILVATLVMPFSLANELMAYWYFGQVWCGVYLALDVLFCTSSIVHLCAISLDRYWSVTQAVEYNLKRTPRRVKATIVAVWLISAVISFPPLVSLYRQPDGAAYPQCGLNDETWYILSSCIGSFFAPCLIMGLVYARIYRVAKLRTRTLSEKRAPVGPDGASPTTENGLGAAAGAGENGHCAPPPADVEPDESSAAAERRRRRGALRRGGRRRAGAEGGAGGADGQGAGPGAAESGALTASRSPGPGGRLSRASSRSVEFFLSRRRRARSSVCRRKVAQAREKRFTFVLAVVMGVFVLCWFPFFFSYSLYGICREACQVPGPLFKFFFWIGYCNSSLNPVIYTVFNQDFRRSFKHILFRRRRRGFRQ
Chain of Dual specificity protein phosphatase 6 (Homo sapiens) (Q16828 whole entry, looked up): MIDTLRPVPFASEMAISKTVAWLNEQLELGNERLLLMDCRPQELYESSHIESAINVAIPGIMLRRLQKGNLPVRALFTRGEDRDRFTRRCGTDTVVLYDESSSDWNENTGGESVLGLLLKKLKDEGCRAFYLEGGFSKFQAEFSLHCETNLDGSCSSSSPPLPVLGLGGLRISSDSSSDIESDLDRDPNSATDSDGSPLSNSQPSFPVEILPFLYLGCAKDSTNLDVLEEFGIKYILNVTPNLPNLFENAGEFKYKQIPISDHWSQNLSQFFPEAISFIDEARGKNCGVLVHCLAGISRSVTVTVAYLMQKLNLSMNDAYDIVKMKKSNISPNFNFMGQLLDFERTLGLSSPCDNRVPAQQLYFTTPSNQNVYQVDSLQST
Chain of Voltage-gated potassium channel subunit beta-2 (Rattus norvegicus) (P62483 whole entry, looked up): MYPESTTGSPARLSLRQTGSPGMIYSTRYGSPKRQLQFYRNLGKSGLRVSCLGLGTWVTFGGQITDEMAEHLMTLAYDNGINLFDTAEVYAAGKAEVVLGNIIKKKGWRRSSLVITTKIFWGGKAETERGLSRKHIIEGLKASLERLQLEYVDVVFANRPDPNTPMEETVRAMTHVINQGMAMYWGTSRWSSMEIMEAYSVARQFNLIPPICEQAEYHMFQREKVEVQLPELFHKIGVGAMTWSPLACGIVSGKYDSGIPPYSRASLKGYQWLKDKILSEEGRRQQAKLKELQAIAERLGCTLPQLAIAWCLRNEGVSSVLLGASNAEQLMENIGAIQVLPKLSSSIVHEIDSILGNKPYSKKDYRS

In the case of `COc1cccc(OCCN2CCN(c3ncnc4c3cnn4-c3ccccc3)CC2)c1`, the cell count in [1] was 555. In addition, the inhibition in test [1] is -23.4% (inactive); in test [2] it was -98.5% (inactive); in [4] it was -11.5% (inactive); in [9], 48.3% (inactive). Moreover, the nuclei count in test [2] is 166%. The z-score in test [3] (setting [10]) was 0.225; in test [3] (setting [11]), -1.36; in test [3] (setting [12]), 0.0914. In [5], the fluorescence slope is -0.519 (inactive). Also, the NADPH fluorescence slope in test [6] was -3.9e-05 (inactive). The slope in test [7] is 0.00443 (inactive). The molecule was called inactive in test [8].

For `Cc1cc(=O)oc(C)c1C(=O)N1CCN(C)CC1`, in test [1], the cell count came to 367. Besides, the inhibition is -10.4% (inactive) in [1], -117% (inactive) in [2], -8.59% (inactive) in test [4] and 5.44% (inactive) in test [9]. Moreover, in test [2], the nuclei count amounted to 167%. Moreover, the z-score in test [3] (setting [10]) was -1.15; in [3] (setting [11]), 0.212; in test [3] (setting [12]) it was 0.815. Besides, the fluorescence slope in test [5] was -0.463 (inactive). Further, the NADPH fluorescence slope in test [6] is -0.000105 (inactive). Also, the slope in [7] is 0.00444 (inactive). Moreover, the result in test [8] was inactive.

For the molecule `Cc1cccn2c(=O)c3cc(C#N)c(=N)n(Cc4ccncc4)c3nc12`, in test [1], the cell count worked out at 604. For the same molecule, the inhibition in test [1] was -18.3% (inactive); in test [2], -96.5% (inactive); in [4], -4.27% (inactive); in [9], -9.33% (inactive). In test [2], this molecule showed a nuclei count of 165%. The z-score in test [3] (setting [10]) was 0.463; in test [3] (setting [11]), -1.24; in test [3] (setting [12]), 0.303. Moreover, the fluorescence slope in test [5] is -0.479 (inactive). Further, the NADPH fluorescence slope in [6] was -4.2e-05 (inactive). Moreover, the slope in test [7] is 0.00367 (inactive). Further, the call in [8] was inactive.

As to `Nc1nnnn1CC(=O)OCc1cccc(Br)c1`, the cell count in test [1] amounted to 351. Moreover, the inhibition in test [1] was -7.3% (inactive); in test [2], -43.6% (inactive); in test [4] it was 1.42% (inactive); in test [9], -1.03% (inactive). In test [2], this molecule yielded a nuclei count of 167%. Further, the z-score was 0.909 in [3] (setting [10]), -0.848 in [3] (setting [11]) and 1.13 in test [3] (setting [12]). Further, the fluorescence slope in test [5] was -0.446 (inactive). Also, the NADPH fluorescence slope in test [6] is -0.000151 (inactive). Besides, in test [7], the slope is 0.00561 (inactive). For the same molecule, in [8], the outcome was inactive.

Take `Cc1nc2c(=O)n(C)c(=O)[nH]c2n1Cc1ccccc1`: the cell count in test [1] was 465. Further, the inhibition in test [1] is 3.5% (inactive); in [2], -59.5% (inactive); in test [4], -4.7% (inactive); in test [9], -5.62% (inactive). In addition, the nuclei count in test [2] was 153%. For the same molecule, the z-score in test [3] (setting [10]) is 0.739; in test [3] (setting [11]), 0.0972; in test [3] (setting [12]), 1.29. Further, the fluorescence slope in [5] was -0.394 (inactive). Also, in [6], the NADPH fluorescence slope is -4.2e-05 (inactive). Also, the slope in test [7] was 0.00601 (inactive). For the same molecule, the molecule was called inactive in test [8].

Consider `COc1ccc(OCC(O)Cn2c(Nc3cccc(C)c3)nc3c2c(=O)n(C)c(=O)n3C)cc1` (centres undefined), for which the cell count in test [1] was determined as 514. The inhibition was -0.2% (inactive) in [1], -160% (inactive) in test [2], 26.3% (inactive) in test [4] and 7.54% (inactive) in [9]. Besides, the nuclei count in test [2] was determined as 139%. Further, the z-score in test [3] (setting [10]) was 1.7; in test [3] (setting [11]), -1.51; in [3] (setting [12]), -0.035. The fluorescence slope in test [5] was -0.541 (inactive). Besides, the NADPH fluorescence slope in test [6] was -3.3e-05 (inactive). In addition, in test [7], the slope is 0.00591 (inactive). In addition, the outcome in [8] was inactive.

With `O=C(NC1CCCCC1)N1CCSC1=Nc1ccccc1`, in test [1], the cell count worked out at 490. Also, the inhibition in test [1] was -27.8% (inactive); in test [2] it was -420% (inactive); in test [4], 24.4% (inactive); in test [9], 11.3% (inactive). The molecule also showed a nuclei count in [2] of 202%. In addition, the z-score in test [3] (setting [10]) is 0.92; in test [3] (setting [11]), -1.53; in test [3] (setting [12]) it was 0.173. In test [5], the fluorescence slope is -0.495 (inactive). The NADPH fluorescence slope in test [6] was -9.6e-05 (inactive). The slope in [7] was 0.00417 (inactive). Further, in test [8], the result was inactive.

For `CC(C)C(C(=O)Nc1ncn[nH]1)N1C(=O)c2ccccc2C1=O` (centres undefined), the cell count in test [1] worked out at 520. Further, the inhibition in test [1] was -7% (inactive); in test [2], -28.4% (inactive); in test [4], -4.27% (inactive); in test [9], 0.44% (inactive). The molecule further yielded a nuclei count in test [2] of 121%. The z-score was -1.38 in test [3] (setting [10]), 0.141 in test [3] (setting [11]) and 1.7 in test [3] (setting [12]). Besides, the fluorescence slope in test [5] is -0.47 (inactive). For the same molecule, in test [6], the NADPH fluorescence slope was -7.2e-06 (inactive). In test [7], the slope is 0.0054 (inactive). For the same molecule, the molecule was classed as inactive in [8].

For the molecule `Cc1cc(C)c(-n2c(O)c(C=NCCN3CCOCC3)c(=O)[nH]c2=O)c(C)c1`, the cell count in test [1] came to 594. In addition, the inhibition in [1] was 6.5% (inactive); in test [2], 19% (inactive); in [4], 14% (inactive); in [9] it was 0.886% (inactive). In [2], the nuclei count came to 152%. In addition, the results for the z-score in [3] (setting [10]), in test [3] (setting [11]) and in [3] (setting [12]) were 0.606, -1.55 and -1.1, respectively. Besides, the fluorescence slope in [5] was -0.334 (inactive). The NADPH fluorescence slope in [6] was -5e-07 (inactive). The slope in [7] is 0.00437 (inactive). Further, the outcome in [8] was inactive.

On to `CC(C)Oc1ccc(C(=O)CCN2CCCCC2)cc1`, for which the cell count in test [1] is 457. Further, the inhibition in test [1] is 6.5% (inactive); in test [2] it was -349% (inactive); in test [4] it was -10.6% (inactive); in [9] it was 139% (active). Moreover, the nuclei count in [2] came to 163%. Moreover, the figures for the z-score in test [3] (setting [10]), in test [3] (setting [11]) and in [3] (setting [12]) were 0.309, -0.269 and -0.0861, respectively. Moreover, the fluorescence slope in [5] was -0.258 (inactive). The NADPH fluorescence slope in [6] is 2.6e-05 (inactive). Further, in [7], the slope was 0.00524 (inactive). For the same molecule, the molecule was classed as inactive in test [8].

For `CCCCOC(=O)CSc1nc(N)c(C#N)c(-c2ccc(OC)cc2)c1C#N`, the cell count in test [1] stood at 370. The inhibition is -0.4% (inactive) in [1], -58.5% (inactive) in test [2], 3.66% (inactive) in [4] and -17.4% (inactive) in test [9]. For the same molecule, in [2], the nuclei count stood at 99.4%. Moreover, the values for the z-score in [3] (setting [10]), in test [3] (setting [11]) and in [3] (setting [12]) were -2.23, 0.0198 and 1.46, respectively. Further, the fluorescence slope in test [5] is -0.52 (inactive). For the same molecule, in test [6], the NADPH fluorescence slope was -6.6e-05 (inactive). Besides, the slope in test [7] is 0.00456 (inactive). The outcome in [8] was inactive.

On to `Cc1cc(C)n(CC(=O)N2c3ccccc3Sc3ccccc32)n1`, for which, in [1], the cell count turned out to be 563. Further, the inhibition was -0.4% (inactive) in [1], -139% (inactive) in test [2], 15.9% (inactive) in [4] and 14.7% (inactive) in test [9]. The nuclei count in [2] was 139%. In addition, the results for the z-score in test [3] (setting [10]), in test [3] (setting [11]) and in test [3] (setting [12]) were 0.655, 0.867 and -0.852, respectively. The fluorescence slope in test [5] is -0.508 (inactive). Also, the NADPH fluorescence slope in [6] is -4.4e-05 (inactive). Further, in test [7], the slope was 0.00518 (inactive). In addition, the molecule was called inactive in [8].

Regarding `CCOc1cccc(-c2nnc3sc(-c4cccs4)nn23)c1`, the cell count in test [1] is 464. Further, the inhibition is -0.1% (inactive) in [1], -85.6% (inactive) in test [2], -2.47% (inactive) in [4] and 18.9% (inactive) in [9]. In test [2], this molecule came in with a nuclei count of 99.8%. Also, the values for the z-score in test [3] (setting [10]), in test [3] (setting [11]) and in [3] (setting [12]) were -0.8, 1.1 and 0.15, respectively. Besides, the fluorescence slope in [5] was -0.456 (inactive). In addition, the NADPH fluorescence slope in test [6] is -6.5e-05 (inactive). The slope in [7] was 0.00982 (inactive). In addition, the molecule was classed as inactive in [8].

As usually defined, the inhibition is the relative decrease from the control value, in per cent.
